Data: article PMC12120100 (Scientific Reports, 2025)

Columns and labels:
Assay in all cases: Alkaline comet assay
Type in all cases: cell-based, human
HT-29 cells = conditions: HT-29, 20 µM (positive control), 24 h, ± SEM
In short: (§1)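 Alkaline comet assay. Cells seeded in 6-well plates at 150 000 (HT-29), 250 000 (PC3) or 600 000 (PBLs) per 2 mL and left 24 h, then exposed 24 h (37 °C, 5% CO2) to test compound at 0.5, 1 and 2 µM. Controls: untreated and 20 µM bleomycin. Cells pelleted at 1400 rpm, 10 min, 4 °C. Slides stained with DAPI (1 µg/ml); about 100 cells/slide scored. Output: mean % tail DNA ± SEM; ANOVA with Dunnett's test.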

PC-3 cells = conditions: PC-3, 20 µM (positive control), 24 h, ± SEM
In short: as §1

PBLs = conditions: 20 µM (positive control), 24 h, ± SEM
In short: as §1

Substance: bleomycin
- DNA damage (mean tail DNA %) (HT-29 cells): 33.58 ± 3.62%
- DNA damage (mean tail DNA %) (PC-3 cells): 44.99 ± 2.37%
- DNA damage (mean tail DNA %) (PBLs): 41.33 ± 1.95%
